Source: ChEMBL document CHEMBL3227917, “Structure-activity relationships of dimeric Catharanthus alkaloids. 2. Experimental antitumor activities of N-substituted deacetylvinblastine amide (vindesine) sulfates” (J Med Chem, 1979)

Experiments:
[1] = Antitumor activity against mouse Gardner lymphosarcoma allografted in C3H mouse assessed as tumor growth inhibition at 0.25 mg/kg, ip administered daily for 8 to 10 days; format: functional; conditions: route intraperitoneal, read-out: TGI
Procedure, shortened: (§1)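 Gardner lymphosarcoma in C3H mice; sulfate salts unless noted, given ip daily for 8–10 days, treatment starting 8 days after tumor implantation. Tumor growth inhibition scored as –, 0–25%; +, 26–50%; ++, 51–75%; +++, 76–100%; T, lethal to ≥5 of 10 animals per group. Average of one or more tests.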

[2] = Antitumor activity against mouse Gardner lymphosarcoma allografted in C3H mouse assessed as tumor growth inhibition at 0.40 mg/kg, ip administered daily for 8 to 10 days; format: functional; conditions: route intraperitoneal, read-out: TGI; procedure, shortened: as §1
[3] = Antitumor activity against mouse Gardner lymphosarcoma allografted in C3H mouse assessed as tumor growth inhibition at 0.20 mg/kg, ip administered daily for 8 to 10 days; format: functional; conditions: route intraperitoneal, read-out: TGI; procedure, shortened: as §1
[4] = Antitumor activity against mouse Gardner lymphosarcoma allografted in C3H mouse assessed as tumor growth inhibition at 0.10 mg/kg, ip administered daily for 8 to 10 days; format: functional; conditions: route intraperitoneal, read-out: TGI; procedure, shortened: as §1
[5] = Antitumor activity against mouse Gardner lymphosarcoma allografted in C3H mouse assessed as tumor growth inhibition at 0.5 mg/kg, ip administered daily for 8 to 10 days; format: functional; conditions: route intraperitoneal, read-out: TGI; procedure, shortened: as §1
[6] = Antitumor activity against mouse Gardner lymphosarcoma allografted in C3H mouse assessed as tumor growth inhibition at 0.125 mg/kg, ip administered daily for 8 to 10 days; format: functional; conditions: route intraperitoneal, read-out: TGI; procedure, shortened: as §1
[7] = Toxicity in iv dosed mouse assessed as lethality; format: organism-based; conditions: in vivo
[8] = Antitumor activity against mouse Ridgway osteogenic sarcoma allografted in AKR mouse assessed as tumor growth inhibition at 0.20 mg/kg, ip administered daily for 8 to 10 days compound treatment commenced 8 days after tumor implantation; format: functional; conditions: route intraperitoneal, read-out: TGI
CHO [9] = assay: Mitotic arrest in CHO cells assessed as increase in cell accumulation at 0.2 ug/ml; format: functional, Cricetulus griseus
Procedure, shortened: (§2)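 Chinese hamster ovary cells in tissue culture, scored for mitotic arrest as increase in cells in mitotic arrest over control: +++, 40–50%; ++, 15–40%; +, 10–15%; ±, 7–10%; –, 3–7%. Cytotoxicity noted separately.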

[10] = Antitumor activity against mouse Gardner lymphosarcoma allografted in C3H mouse assessed as tumor growth inhibition at 0.05 mg/kg, ip administered daily for 8 to 10 days; format: functional; conditions: route intraperitoneal, read-out: TGI; procedure, shortened: as §1
[11] = Antitumor activity against mouse P1534 cells allografted in DBA2 mouse assessed as tumor growth inhibition at 0.10 mg/kg, ip administered daily for 8 to 10 days; format: functional; conditions: route intraperitoneal, read-out: TGI
Procedure, shortened: (§3)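 P1534(J) leukemia implanted sc in DBA2 mice; sulfate salts dosed ip daily for 8–10 days. Growth inhibition scored –, 0–25%; +, 26–50%; ++, 51–75%; +++, 76–100%; T, lethal to ≥5 of 10 animals per group. Average of one or more tests.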

[12] = Antitumor activity against mouse Ridgway osteogenic sarcoma allografted in AKR mouse assessed as tumor growth inhibition at 0.40 mg/kg, ip administered daily for 8 to 10 days compound treatment commenced 8 days after tumor implantation; format: functional; conditions: route intraperitoneal, read-out: TGI
B16 [13] = assay: Antitumor activity against mouse B16 cells allografted in C57BL/6 mouse assessed as prolongation of host survival at 1.20 mg/kg, ip administered on days 1,5 and 9; format: functional; conditions: route intraperitoneal
Procedure, shortened: (§4)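 B16 melanoma cells (10⁶ inoculum) implanted ip in C57BL/6 mice; groups of 10. Sulfate salts unless noted, given ip on days 1, 5 and 9. Single test. Survival prolongation is expressed as percent versus controls, with survivors counted on day 60. Toxic means deaths of ≥5 of 10 animals before the first control death.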

CHO [14] = assay: Mitotic arrest in CHO cells assessed as increase in cell accumulation at 0.002 ug/ml; format: functional, Cricetulus griseus; procedure, shortened: as §2
[15] = Antitumor activity against mouse Ridgway osteogenic sarcoma allografted in AKR mouse assessed as tumor growth inhibition at 0.05 mg/kg, ip administered daily for 8 to 10 days compound treatment commenced 8 days after tumor implantation; format: functional; conditions: route intraperitoneal, read-out: TGI
B16 [16] = assay: Antitumor activity against mouse B16 cells allografted in C57BL/6 mouse assessed as prolongation of host survival at 0.90 mg/kg, ip administered on days 1,5 and 9; format: functional; conditions: route intraperitoneal; procedure, shortened: as §4
[17] = Antitumor activity against mouse Ridgway osteogenic sarcoma allografted in AKR mouse assessed as tumor growth inhibition at 0.10 mg/kg, ip administered daily for 8 to 10 days compound treatment commenced 8 days after tumor implantation; format: functional; conditions: route intraperitoneal, read-out: TGI
CHO [18] = assay: Mitotic arrest in CHO cells assessed as increase in cell accumulation at 0.02 ug/ml; format: functional, Cricetulus griseus; procedure, shortened: as §2
B16 [19] = assay: Antitumor activity against mouse B16 cells allografted in C57BL/6 mouse assessed as prolongation of host survival at 0.60 mg/kg, ip administered on days 1,5 and 9; format: functional; conditions: route intraperitoneal; procedure, shortened: as §4
[20] = Antitumor activity against mouse P1534 cells allografted in DBA2 mouse assessed as tumor growth inhibition at 0.20 mg/kg, ip administered daily for 8 to 10 days; format: functional; conditions: route intraperitoneal, read-out: TGI; procedure, shortened: as §3
[21] = Antitumor activity against mouse P1534 cells allografted in DBA2 mouse assessed as tumor growth inhibition at 0.40 mg/kg, ip administered daily for 8 to 10 days; format: functional; conditions: route intraperitoneal, read-out: TGI; procedure, shortened: as §3

CC[C@]1(O)C[C@H]2CN(CCc3c([nH]c4ccccc34)[C@@](C(=O)OC)(c3cc4c(cc3OC)N(C)[C@H]3[C@@](O)(C(=O)NCCNC(C)=O)[C@H](O)[C@]5(CC)C=CCN6CC[C@]43[C@@H]65)C2)C1
inhibition in vivo at 0.25 mg/kg [1]: 76%
inhibition in vivo at 0.4 mg/kg [2]: 76%
inhibition in vivo at 0.2 mg/kg [3]: 76%
inhibition in vivo at 0.1 mg/kg [4]: 76%
inhibition in vivo at 0.5 mg/kg [5]: 76%
inhibition in vivo at 0.125 mg/kg [6]: 51%

CC[C@]1(O)C[C@H]2CN(CCc3c([nH]c4ccccc34)[C@@](C(=O)OC)(c3cc4c(cc3OC)N(C)[C@H]3[C@@](O)(C(=O)NCCO)[C@H](O)[C@]5(CC)C=CCN6CC[C@]43[C@@H]65)C2)C1.O=S(=O)(O)O
LD50 [7]: 4.4 mg/kg
inhibition in vivo at 0.2 mg/kg [8]: 76%
Activity (CHO [9]): 15%
inhibition in vivo at 0.05 mg/kg [10]: 76%
inhibition in vivo at 0.1 mg/kg [11]: 51%
inhibition in vivo at 0.4 mg/kg [12]: 76%
survival at 1.2 mg/kg (B16 [13]): 93%
Activity (CHO [14]): 3%
inhibition in vivo at 0.05 mg/kg [15]: 51%
inhibition in vivo at 0.4 mg/kg [2]: 76%
inhibition in vivo at 0.2 mg/kg [3]: 76%
inhibition in vivo at 0.1 mg/kg [4]: 76%
survival at 0.9 mg/kg (B16 [16]): 97%
inhibition in vivo at 0.1 mg/kg [17]: 76%
Activity (CHO [18]): 15%
survival at 0.6 mg/kg (B16 [19]): 51%

CC[C@]1(O)C[C@H]2CN(CCc3c([nH]c4ccccc34)[C@@](C(=O)OC)(c3cc4c(cc3OC)N(C)[C@H]3[C@@](O)(C(=O)NCCCO)[C@H](O)[C@]5(CC)C=CCN6CC[C@]43[C@@H]65)C2)C1
inhibition in vivo at 0.2 mg/kg [8]: 76%
inhibition in vivo at 0.2 mg/kg [20]: 76%
inhibition in vivo at 0.4 mg/kg [21]: 76%
inhibition in vivo at 0.4 mg/kg [12]: 76%
inhibition in vivo at 0.05 mg/kg [15]: 26%
inhibition in vivo at 0.4 mg/kg [2]: 76%
inhibition in vivo at 0.2 mg/kg [3]: 51%
inhibition in vivo at 0.1 mg/kg [17]: 76%
